Here are results for one compound from publication PMC4064470 (Journal of medicinal chemistry, 2013).

Assay [1] concerns the target T1, recombinant human VAP-1 (Homo sapiens, UniProt Q16853).
T1 sequence (Q16853 1-763): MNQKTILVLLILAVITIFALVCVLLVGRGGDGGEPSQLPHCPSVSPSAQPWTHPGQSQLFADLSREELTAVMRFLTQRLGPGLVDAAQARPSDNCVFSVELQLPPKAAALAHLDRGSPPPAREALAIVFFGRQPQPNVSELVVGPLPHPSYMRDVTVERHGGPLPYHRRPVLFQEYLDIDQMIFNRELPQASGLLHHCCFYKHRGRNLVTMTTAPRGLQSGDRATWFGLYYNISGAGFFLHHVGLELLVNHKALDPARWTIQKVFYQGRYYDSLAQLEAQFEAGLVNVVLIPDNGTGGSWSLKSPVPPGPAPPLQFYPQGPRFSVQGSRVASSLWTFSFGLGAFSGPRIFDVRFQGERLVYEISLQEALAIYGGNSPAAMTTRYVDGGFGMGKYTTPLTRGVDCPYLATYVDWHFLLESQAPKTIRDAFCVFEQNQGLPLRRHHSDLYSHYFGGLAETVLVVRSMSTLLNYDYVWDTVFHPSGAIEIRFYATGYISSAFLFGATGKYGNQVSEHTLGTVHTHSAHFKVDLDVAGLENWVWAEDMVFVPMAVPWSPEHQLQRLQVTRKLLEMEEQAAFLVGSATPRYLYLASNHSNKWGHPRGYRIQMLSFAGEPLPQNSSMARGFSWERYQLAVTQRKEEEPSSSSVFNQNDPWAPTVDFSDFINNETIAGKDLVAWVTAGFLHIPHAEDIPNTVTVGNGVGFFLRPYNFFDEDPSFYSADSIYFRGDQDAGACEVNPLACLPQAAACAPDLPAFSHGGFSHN
Put plainly: In vitro inhibition of recombinant human VAP-1 activity. In kind it is biochemical. Particulars: control compound. Put shortly: (§1)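 Enzyme source was lysate of CHO cells stably transfected with VAP-1 (native CHO has negligible activity), dosed to give 0.6 A490/h. Test compound (1 nM–50 μM) was preincubated 30 min at 37 °C with 0.2 M potassium phosphate pH 7.6, 1 mM 2,4-dichlorophenol, 500 μM 4-aminoantipyrine and 4 U/ml HRP. Then 1 mM benzylamine (final) was added for 1 h at 37 °C and A490 read. Percent inhibition was background-corrected and IC50 fitted, from two to six experiments.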

In assay [2] the target is T2, recombinant mouse VAP-1 (Mus musculus, UniProt O70423).
T2 sequence (O70423 1-765): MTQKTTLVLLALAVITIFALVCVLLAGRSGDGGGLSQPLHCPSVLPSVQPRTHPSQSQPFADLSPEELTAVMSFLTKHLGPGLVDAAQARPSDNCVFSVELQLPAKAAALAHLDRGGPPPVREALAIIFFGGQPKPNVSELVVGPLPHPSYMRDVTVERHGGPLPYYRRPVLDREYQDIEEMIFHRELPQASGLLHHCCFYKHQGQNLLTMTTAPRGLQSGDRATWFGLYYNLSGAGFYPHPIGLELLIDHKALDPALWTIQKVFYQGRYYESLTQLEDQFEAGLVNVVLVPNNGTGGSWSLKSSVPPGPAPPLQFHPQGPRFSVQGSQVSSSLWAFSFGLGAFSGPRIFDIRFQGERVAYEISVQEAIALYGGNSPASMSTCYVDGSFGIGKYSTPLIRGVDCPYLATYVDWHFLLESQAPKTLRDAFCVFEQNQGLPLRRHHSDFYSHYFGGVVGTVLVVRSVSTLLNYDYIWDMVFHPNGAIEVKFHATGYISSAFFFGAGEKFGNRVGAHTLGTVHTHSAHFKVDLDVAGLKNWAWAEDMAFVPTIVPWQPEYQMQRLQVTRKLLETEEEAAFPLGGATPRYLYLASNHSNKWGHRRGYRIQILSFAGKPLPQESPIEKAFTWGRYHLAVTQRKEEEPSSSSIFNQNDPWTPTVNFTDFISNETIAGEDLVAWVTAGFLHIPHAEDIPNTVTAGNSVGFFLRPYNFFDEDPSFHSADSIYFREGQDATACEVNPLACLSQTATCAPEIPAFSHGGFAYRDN
Description: In vitro inhibition of recombinant mouse VAP-1 activity. The class given is biochemical. Conditions: control compound; mouse VAP-1 in Figure 1. An outline of the steps:
as §1

In the case of `CN(N)[C@H](c1ccccc1)[C@@H](O)c1ccccc1.O=C(O)C(O)C(O)C(=O)O` [Compound 11d, (1S,2R)-2-(1-methylhydrazino)-1,2-diphenylethanol (S,S)-tartrate salt], the “inhibition of human VAP-1 (in words)” value in assay [1] is “inhibits”. Moreover, the “inhibition of rodent VAP-1 (in words)” value in assay [2] is “inhibits”.
